From ChEMBL document CHEMBL1130323, “Synthesis and anti-HIV activity of novel N-1 side chain-modified analogs of 1-[(2-hydroxyethoxy)methyl]-6-(phenylthio)thymine (HEPT)” (J Med Chem, 1997)

Experiments:
[1] = tested on: MT4; experiment: Effective concentration required to achieve 50% inhibition of HIV-1 multiplication in human T-4 lymphoblastoid cell line MT-4 IIIB; format: functional, cell-based
Method in brief: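 MT-4 cells infected with 50 TCID50 of HIV-1 IIIB and allowed 30 min adsorption, then washed. Cells were cultured with graded compound concentrations for 5 days. Protection from virus-induced cytopathogenicity was read by MTT reduction to formazan (OD 540 nm). IC50 was taken from a median effect plot. Means of at least two separate experiments.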

[2] = Concentration which reduces the cell viability by 50% (CEM-SS / MT-4); format: functional; conditions: Homo sapiens
Method in brief: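 Cytotoxicity measured on uninfected CEM-SS or MT-4 cells by MTT assay in the same experiment as the antiviral test, with cells cultured with graded compound concentrations for 5 days. Formazan read as OD at 540 nm. CC50 is the concentration reducing viability by 50%, calculated from a median effect plot. Means of at least two separate experiments.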

[3] = tested on: CEM-SS; experiment: Effective concentration required to achieve 50% inhibition of HIV-1 multiplication in human T-4 lymphoblastoid cell line CEM-SS/LAI; format: functional, cell-based
Method in brief: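 CEM-SS cells infected with 100 TCID50 of HIV-1 Lai and allowed 30 min adsorption, then free virus was washed off. Cells were cultured with graded compound concentrations for 5 days. Virus production was read as reverse transcriptase activity of virions in culture supernatants. IC50 was taken from a median effect plot. Means of at least two separate experiments.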

IC50 [3] [µM] | Compound | IC50 [1] [µM] | CC50 [2] [µM]
> 10 | Cc1c(Sc2ccccc2)n(COCCNC(=O)CCP(=O)(O)O)c(=O)[nH]c1=O | > 10 | > 1
> 100 | Cc1c(Sc2ccccc2)n(COCCNC(=O)CNCP(=O)(O)O)c(=O)[nH]c1=O | > 100 | > 1
 | CCc1c(Sc2ccccc2)n(COCc2ccccc2)c(=O)[nH]c1=O | 0.0059 | 
0.23 | Cc1c(Sc2ccccc2)n(C/C=C/c2ccccc2)c(=O)[nH]c1=O | 2.5 | > 1
> 1 | Cc1c(Sc2ccccc2)n(C/C=C/c2cc3ccccc3o2)c(=O)[nH]c1=O | > 1 | > 1
0.016 | CCc1c(Sc2ccccc2)n(C/C=C/c2ccccc2)c(=O)[nH]c1=O | 0.19 | > 1
2.2 | Cc1c(Sc2ccccc2)n(COCCI)c(=O)[nH]c1=O | > 10 | > 1
 | CCc1c(Sc2cc(C)cc(C)c2)n(COCc2ccccc2)c(=O)[nH]c1=O | 0.0032 | 
0.028 | CCc1c(Sc2cc(C)cc(C)c2)n(C/C=C/c2cccs2)c(=O)[nH]c1=O | 0.04 | > 1
11.4 | Cc1c(Sc2ccccc2)n(COCCNC(=O)CCCl)c(=O)[nH]c1=O | 40 | > 1
> 100 | Cc1c(Sc2ccccc2)n(COCCN2CCOCC2)c(=O)[nH]c1=O | > 100 | > 1
> 1 | Cc1c(Sc2ccccc2)n(C/C=C/C2CCCCC2)c(=O)[nH]c1=O | > 1 | > 1
0.14 | Cc1c(Sc2ccccc2)n(C/C=C/c2cccs2)c(=O)[nH]c1=O | > 1 | > 1
> 1 | Cc1c(Sc2ccccc2)n(COCCN(C(=O)c2ccccc2)C(=O)c2ccccc2)c(=O)[nH]c1=O | > 1 | > 1
0.09 | Cc1c(Sc2ccccc2)n(COCc2ccccc2)c(=O)[nH]c1=O | 0.74 | > 1
0.94 | CCc1c(Sc2ccccc2)n(C/C=C/c2ccc([N+](=O)[O-])s2)c(=O)[nH]c1=O | > 1 | > 1
> 10 | Cc1c(Sc2ccccc2)n(COCCNC(=O)c2ccccc2)c(=O)[nH]c1=O | > 10 | > 1
0.008 | CCc1c(Sc2ccccc2)n(C/C=C/c2cccs2)c(=O)[nH]c1=O | 0.08 | > 1

IC50 [3] [µM] | Compound | IC50 [1] [µM] | CC50 [2] [µM]
0.008 | CCc1c(Sc2ccccc2)n(C/C=C/c2ccco2)c(=O)[nH]c1=O | 0.17 | > 1
> 10 | Cc1c(Sc2ccccc2)n(COCCN2CCNCC2)c(=O)[nH]c1=O | > 10 | > 1
0.055 | Cc1c(Sc2ccccc2)n(COCCNc2ccccc2)c(=O)[nH]c1=O | 1 | > 1
31 | Cc1c(Sc2ccccc2)n(COCCN)c(=O)[nH]c1=O |  | > 1
> 1 | Cc1c(Sc2ccccc2)n(C/C=C/c2ccc([N+](=O)[O-])s2)c(=O)[nH]c1=O | > 1 | > 1
0.83 | Cc1c(Sc2ccccc2)n(COCCSc2ccccn2)c(=O)[nH]c1=O | > 1 | > 1
0.031 | CCc1c(Sc2cc(C)cc(C)c2)n(C/C=C/c2ccccc2)c(=O)[nH]c1=O |  | > 1
27.5 | Cc1c(Sc2ccccc2)n(COCCN(CC#N)CC#N)c(=O)[nH]c1=O | > 100 | > 1
0.01 | CCc1c(Sc2cc(C)cc(C)c2)n(C/C=C/c2ccco2)c(=O)[nH]c1=O | 0.04 | > 1
0.33 | Cc1c(Sc2ccccc2)n(C/C=C/c2ccco2)c(=O)[nH]c1=O | > 1 | > 1
0.76 | Cc1c(Sc2ccccc2)n(COCCBr)c(=O)[nH]c1=O | 2.8 | > 1
0.038 | CCc1c(Sc2ccccc2)n(C/C=C/c2cc3ccccc3o2)c(=O)[nH]c1=O | > 1 | > 1
8.75 | Cc1c(Sc2ccccc2)n(COCCN(c2ccccc2)c2ccccc2)c(=O)[nH]c1=O | > 10 | > 1
> 1 | Cc1c(Sc2ccccc2)n(COCCSc2ccccc2)c(=O)[nH]c1=O |  | > 1
0.15 | Cc1c(Sc2ccccc2)n(C/C=C/c2cccnc2)c(=O)[nH]c1=O | 0.1 | > 1
0.44 | Cc1c(Sc2ccccn2)n(COCCSc2ccccn2)c(=O)[nH]c1=O | 8 | > 1
1 | Cc1c(Sc2ccccn2)n(COCCSc2ccccc2)c(=O)[nH]c1=O | > 1 | > 1
2 | Cc1c(Sc2ccccc2)n(COCCO)c(=O)[nH]c1=O [HEPT] | 11 | > 1
